Measurements collected from several papers.
Lines come from different studies, so protocols differ.
SIRT3: NAD-dependent protein deacetylase sirtuin-3, mitochondrial (SIRT3, Homo sapiens, UniProt Q9NTG7)
TAF1L BD1: Transcription initiation factor TFIID subunit 1-like, BD1 (TAF1L, Homo sapiens, UniProt Q8IZX4)
PTGS1: Prostaglandin G/H synthase 1 (PTGS1, Ovis aries, UniProt P05979)
MAP3K6: Mitogen-activated protein kinase kinase kinase 6 (MAP3K6, Homo sapiens, UniProt O95382)
MAP3K9: Mitogen-activated protein kinase kinase kinase 9 (MAP3K9, Homo sapiens, UniProt P80192)

C[S+]([O-])c1ccc(-c2nc(-c3ccncc3)c(-c3ccc(F)cc3)[nH]2)cc1 (stereo not shown)  ΔTm (Transcription initiation factor TFIID subunit 1, BD1 (TAF1, Homo sapiens, UniProt P21675); thermal stability; DSF; 10 µM): -0.19 °C
NS(=O)(=O)c1ccc(Nc2nc(-c3ccc(F)cc3)c3ccccc3n2)cc1  remaining binding (Peregrin (BRPF1, Homo sapiens, UniProt P55201); binding; competition with immobilised ligand; 1 µM): 76%
CCCCCC1CC(=O)c2ccccc2O1 (stereo not shown)  inhibition (SIRT3; enzyme activity; inhibitor; fluorescence; 200 µM): 0.8%
Cc1cc2c(cc1N1C(=O)c3cccc4c(Cl)ccc(c34)C1=O)n(C)c(=O)n2C  ΔTm (TAF1L BD1; thermal stability; DSF; 10 µM): -0.2 °C
CCCCCCNC(=O)c1ccccc1SC(C)=O  kinact (PTGS1; enzyme activity; inhibitor; mass spectrometry): 0.0103 s⁻¹
CCCOc1ccc(OC)c(F)c1C(=O)c1ccc(C(=O)N[C@@H]2CNC[C@H]2NC(=O)c2ccc3[nH]ncc3c2)cc1  remaining activity (Serine/threonine-protein kinase MRCK alpha (CDC42BPA, Homo sapiens, UniProt Q5VT25); enzyme activity; inhibitor; 50 nM): 83%
Nc1ncnc2occ(-c3ccc(NC(=O)Nc4cc(C(F)(F)F)ccc4F)cc3)c12  remaining signal (MAP3K6; cell-free assay; inhibitor; 20 µM): 20%
CCCCC[C@@H]1CC(=O)c2cc(Cl)cc(Br)c2O1  inhibition (SIRT3; enzyme activity; inhibitor; fluorescence; 200 µM): 3.9%
CCCCC#CCNC(=O)c1ccccc1SC(C)=O  kinact (PTGS1; enzyme activity; inhibitor): 0.000367 s⁻¹
CN(C)C1CCN(CC#Cc2nn(C3CCCC3)c3nc(NCc4ccccc4)ncc23)C1 (stereo not shown)  inhibition (Activin receptor type-1B (ACVR1B, Homo sapiens, UniProt P36896); enzyme activity; inhibitor; FRET; 1 µM): 5%
Cc1cnc(Nc2ccc(OCCN3CCCC3)cc2)nc1Nc1cccc(S(=O)(=O)NC(C)(C)C)c1  ΔTm (Transcription initiation factor TFIID subunit 1-like, BD2 (TAF1L, Homo sapiens, UniProt Q8IZX4); thermal stability; DSF; 10 µM): 0.91 °C
Cc1nn(CC(F)(F)F)cc1Nc1ncc(Br)c(NCCCNC(=O)C2CCC2)n1  remaining activity (MAP3K9; enzyme activity; inhibitor; radiometric; 1 µM): 21%
Oc1ccc(-c2nc(-c3ccncc3)c(-c3ccc(F)cc3)[nH]2)cc1  ΔTm (TAF1L BD1; thermal stability; DSF; 10 µM): 0.17 °C
Cc1ccc(C(=O)NCc2ccsc2)cc1C#Cc1cn(C(C)C)c2ncnc(N)c12  activity vs control (Transcription initiation factor TFIID subunit 1-like (TAF1L, Homo sapiens, UniProt Q8IZX4); enzyme activity; inhibitor; 1 µM): 91%
Cc1ccc(C(=O)Nc2ccc(CN3CCN(C)CC3)c(C(F)(F)F)c2)cc1C#Cc1cnc2cccnn12  remaining activity (MAP3K6; enzyme activity; inhibitor; 23.5 nM): 79%
O=C(NCCCNc1nc(Nc2cccc(NC(=O)N3CCCC3)c2)ncc1Br)C1CCC1  remaining activity (MAP3K9; enzyme activity; inhibitor; radiometric; 1 µM): 0%
Oc1cccc(Nc2nc(-c3ccc(F)cc3F)cs2)c1  inhibition (Type-2 angiotensin II receptor (AGTR2, Homo sapiens, UniProt P50052); cell-free assay; 10 µM): -5.6%
Cc1nn(CC(F)(F)F)cc1Nc1ncc(C2CC2)c(NCCc2c[nH]cn2)n1  remaining activity (MAP3K9; enzyme activity; inhibitor; radiometric; 1 µM): 72%
CCCCCC1CC(=O)c2cccc(Br)c2O1 (stereo not shown)  inhibition (SIRT3; enzyme activity; inhibitor; fluorescence; 200 µM): 6.7%
